Results as given in ChEMBL document CHEMBL1126560, “Endothelin-1 analogues substituted at both position 18 and 19: highly potent endothelin antagonists with no selectivity for either receptor subtype ETA or ETB” (J Med Chem, 1993).

Assays:
[1] = organism: Mus musculus; assay: Compound induced increase in cystolic free ca+2 concentration in murine peritoneal macrophages was measured; format: functional
Procedure, shortened: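 Murine peritoneal macrophages from male ICR mice given ip 10% protease peptone 3 days before, adhered 1.5 h at 37 °C, fura-2 AM loaded (4 μM, 24 °C, 1.5 h). Fura-2 fluorescence ratio (340/380 nm excitation, 505 nm emission) at 37 °C. Compound at 100 nM; rise expressed as % of 100 nM ET-1 response.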

[2] = molecular target: T1, Endothelin-1 receptor (Sus scrofa, UniProt Q29010); assay: Tested for the competitive binding versus [125I]- ET-1 determined in porcine cardiac ventricular membrane for Endothelin A receptor
T1 sequence (Q29010 whole entry): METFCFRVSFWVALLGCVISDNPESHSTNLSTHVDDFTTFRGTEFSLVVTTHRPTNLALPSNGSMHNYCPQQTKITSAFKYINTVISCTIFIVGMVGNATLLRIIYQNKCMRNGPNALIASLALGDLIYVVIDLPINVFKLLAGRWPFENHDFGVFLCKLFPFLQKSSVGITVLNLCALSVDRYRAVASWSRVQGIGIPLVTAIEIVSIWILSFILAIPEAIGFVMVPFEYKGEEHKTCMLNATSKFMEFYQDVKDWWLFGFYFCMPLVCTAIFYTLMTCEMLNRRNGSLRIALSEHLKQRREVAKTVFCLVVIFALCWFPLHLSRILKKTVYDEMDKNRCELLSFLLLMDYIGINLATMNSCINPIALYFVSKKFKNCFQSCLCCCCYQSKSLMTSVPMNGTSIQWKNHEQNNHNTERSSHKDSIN
Procedure, shortened: (§1)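 Membranes (porcine cardiac ventricle at 12 μg/mL for ETA; bovine cerebrum at 150 μg/mL for ETB) in pH 7.2 Tris/EGTA/Mg acetate/0.1% BSA buffer with protease inhibitors. Incubated with 100 pM [125I]ET-1 and varied compound for 1 h at 25 °C, then filtered and counted by gamma counter. IC50 given as mean ± SEM of ≥3 determinations.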

[3] = molecular target: T2, Endothelin receptor type B (Bos taurus, UniProt P28088); assay: Tested for the competitive binding versus [125I]- ET-1 determined in bovine cerebrum membrane for Endothelin B receptor; format: cell membranes; procedure, shortened: as §1
T2 sequence (P28088 whole entry): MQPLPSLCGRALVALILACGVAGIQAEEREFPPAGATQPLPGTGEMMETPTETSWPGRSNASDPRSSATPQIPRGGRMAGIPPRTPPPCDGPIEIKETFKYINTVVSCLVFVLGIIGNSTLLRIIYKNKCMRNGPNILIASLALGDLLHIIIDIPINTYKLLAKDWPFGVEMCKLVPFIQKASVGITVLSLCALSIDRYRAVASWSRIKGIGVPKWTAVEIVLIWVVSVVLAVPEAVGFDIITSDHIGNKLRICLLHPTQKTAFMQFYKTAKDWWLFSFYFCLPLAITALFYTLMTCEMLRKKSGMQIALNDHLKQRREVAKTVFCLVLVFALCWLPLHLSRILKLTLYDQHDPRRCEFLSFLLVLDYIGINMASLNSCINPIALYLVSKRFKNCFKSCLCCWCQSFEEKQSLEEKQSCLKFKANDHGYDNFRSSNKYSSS

SMILES | [Ca2+] increase [1] | IC50 [2] [nM] | IC50 [3] [nM]
CC[C@H](C)[C@H](NC(=O)[C@H](CC(C)C)NC(=O)[C@@H](NC(=O)[C@H](CC(C)C)NC(=O)[C@H](Cc1c[nH]cn1)NC(=O)[C@@H]1CSSC[C@H](N)C(=O)N[C@@H](CO)C(=O)N[C@H]2CSSC[C@H](NC(=O)[C@H](CCC(=O)O)NC(=O)[C@H](CCCCN)NC(=O)[C@H](CC(=O)O)NC(=O)[C@H](CCSC)NC(=O)[C@H](CC(C)C)NC(=O)[C@H](CO)NC(=O)[C@H](CO)NC2=O)C(=O)N[C@@H](C(C)C)C(=O)N[C@@H](Cc2ccc(O)cc2)C(=O)N[C@@H](Cc2ccccc2)C(=O)N1)[C@@H](C)O)C(=O)N[C@@H](Cc1c[nH]c2ccccc12)C(=O)O | 28 |  | 
CC[C@H](C)[C@H](NC(=O)[C@H](CC(=O)O)NC(=O)[C@H](CC(C)C)NC(=O)[C@H](Cc1c[nH]cn1)NC(=O)[C@@H]1CSSC[C@H](NC(=O)[C@H](CCC(=O)O)NC(=O)[C@H](CCCCN)NC(=O)[C@H](CC(=O)O)NC(=O)[C@H](CCSC)NC(=O)[C@H](CC(C)C)NC(=O)[C@H](CO)NC(=O)[C@H](CO)NC(=O)[C@@H]2CSSC[C@H](N)C(=O)N[C@@H](CO)C(=O)N2)C(=O)N[C@@H](C(C)C)C(=O)N[C@@H](Cc2ccc(O)cc2)C(=O)N[C@@H](Cc2ccccc2)C(=O)N1)C(=O)N[C@H](C(=O)N[C@@H](Cc1c[nH]c2ccccc12)C(=O)O)[C@@H](C)CC | 100 |  | 
CC[C@H](C)[C@H](NC(=O)[C@H](CC1CCCCC1)NC(=O)[C@@H](NC(=O)[C@H](CC(C)C)NC(=O)[C@H](Cc1c[nH]cn1)NC(=O)[C@@H]1CSSC[C@H](N)C(=O)N[C@@H](CO)C(=O)N[C@H]2CSSC[C@H](NC(=O)[C@H](CCC(=O)O)NC(=O)[C@H](CCCCN)NC(=O)[C@H](CC(=O)O)NC(=O)[C@H](CCSC)NC(=O)[C@H](CC(C)C)NC(=O)[C@H](CO)NC(=O)[C@H](CO)NC2=O)C(=O)N[C@@H](C(C)C)C(=O)N[C@@H](Cc2ccc(O)cc2)C(=O)N[C@@H](Cc2ccccc2)C(=O)N1)[C@@H](C)O)C(=O)N[C@@H](Cc1c[nH]c2ccccc12)C(=O)O | 10 |  | 
CC[C@H](C)[C@H](NC(=O)[C@H](CC(=O)O)NC(=O)[C@H](CC(C)C)NC(=O)[C@H](Cc1c[nH]cn1)NC(=O)[C@@H]1CSSC[C@H](N)C(=O)N[C@@H](CO)C(=O)N[C@H]2CSSC[C@H](NC(=O)[C@H](CCC(=O)O)NC(=O)[C@H](CCCCN)NC(=O)[C@H](CC(=O)O)NC(=O)[C@H](CCSC)NC(=O)[C@H](CC(C)C)NC(=O)[C@H](CO)NC(=O)[C@H](CO)NC2=O)C(=O)N[C@@H](C(C)C)C(=O)N[C@@H](Cc2ccc(O)cc2)C(=O)N[C@@H](Cc2ccccc2)C(=O)N1)C(=O)N[C@H](C(=O)N[C@@H](Cc1c[nH]c2ccccc12)C(=O)O)[C@@H](C)CC [ENDOTHELIN] | 100 | 0.15 | 0.12
CC[C@H](C)[C@H](NC(=O)[C@H](CC(=O)O)NC(=O)[C@H](CC(C)C)NC(=O)[C@H](Cc1cnc[nH]1)NC(=O)[C@@H]1CSSC[C@H](NC(=O)[C@H](CCC(=O)O)NC(=O)[C@H](CCCCN)NC(=O)[C@H](CC(=O)O)NC(=O)[C@H](CCSC)NC(=O)[C@H](CC(C)C)NC(=O)[C@H](CO)NC(=O)[C@H](CO)NC(=O)[C@@H]2CSSC[C@H](N)C(=O)N[C@@H](CO)C(=O)N2)C(=O)N[C@@H](C(C)C)C(=O)N[C@@H](Cc2ccc(O)cc2)C(=O)N[C@@H](Cc2ccccc2)C(=O)N1)C(=O)N[C@H](C(=O)N[C@@H](Cc1c[nH]c2ccccc12)C(=O)O)[C@@H](C)CC |  | 5.9 | 0.093
CC[C@H](C)[C@H](NC(=O)[C@H](CC(C)(C)C)NC(=O)[C@@H](NC(=O)[C@H](CC(C)C)NC(=O)[C@H](Cc1c[nH]cn1)NC(=O)[C@@H]1CSSC[C@H](N)C(=O)N[C@@H](CO)C(=O)N[C@H]2CSSC[C@H](NC(=O)[C@H](CCC(=O)O)NC(=O)[C@H](CCCCN)NC(=O)[C@H](CC(=O)O)NC(=O)[C@H](CCSC)NC(=O)[C@H](CC(C)C)NC(=O)[C@H](CO)NC(=O)[C@H](CO)NC2=O)C(=O)N[C@@H](C(C)C)C(=O)N[C@@H](Cc2ccc(O)cc2)C(=O)N[C@@H](Cc2ccccc2)C(=O)N1)[C@@H](C)O)C(=O)N[C@@H](Cc1c[nH]c2ccccc12)C(=O)O | 0 |  | 
